Assay results collected from several papers.
Lines come from different studies, so protocols differ.
Target: Serine/threonine-protein kinase ICK (CILK1, Homo sapiens, UniProt Q9UPZ9)
Sequence (Q9UPZ9 1-632, as in one of the studies): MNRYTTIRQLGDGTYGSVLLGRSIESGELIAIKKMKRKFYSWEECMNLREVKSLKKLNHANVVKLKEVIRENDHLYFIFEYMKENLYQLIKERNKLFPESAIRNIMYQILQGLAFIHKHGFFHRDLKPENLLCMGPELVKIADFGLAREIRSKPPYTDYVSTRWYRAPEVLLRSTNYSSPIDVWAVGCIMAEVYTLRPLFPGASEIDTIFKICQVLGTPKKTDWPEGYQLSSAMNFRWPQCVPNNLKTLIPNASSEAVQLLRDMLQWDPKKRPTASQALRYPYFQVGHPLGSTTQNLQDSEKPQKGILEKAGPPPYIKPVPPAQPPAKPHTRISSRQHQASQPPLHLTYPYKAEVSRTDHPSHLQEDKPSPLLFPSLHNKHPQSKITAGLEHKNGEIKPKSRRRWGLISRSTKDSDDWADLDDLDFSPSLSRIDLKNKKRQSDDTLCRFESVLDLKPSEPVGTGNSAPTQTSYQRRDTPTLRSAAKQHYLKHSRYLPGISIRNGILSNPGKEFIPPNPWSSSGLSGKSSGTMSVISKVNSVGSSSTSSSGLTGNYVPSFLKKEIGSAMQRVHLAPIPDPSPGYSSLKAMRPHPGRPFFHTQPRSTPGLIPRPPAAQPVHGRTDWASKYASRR

| Compound | assay | setting | quantity | result |
| --- | --- | --- | --- | --- |
| Cc1sc(C(=O)NC2COC2)cc1-n1cc(NC(=O)Nc2c(F)cccc2Cl)cn1 | enzyme activity, inhibitor | 10 µM | remaining activity | 100% |
| CO[C@@H](C)c1c(Nc2ccc([C@H](N(C)C(=O)C3CCS(=O)(=O)CC3)C(F)(F)F)cc2)cnc2cc(Cl)nn12 | cell-free assay, competition with immobilised ligand | 1 µM | remaining binding | 70% |
| O=C(Nc1cnn(-c2csc(C(=O)NC3COC3)c2)c1)Nc1c(F)cccc1Cl | enzyme activity, inhibitor | 5 µM | remaining activity | 96.6% |
| O=C1NC(c2ccccn2)Sc2ccccc21 (stereo not drawn) | cell-free assay, competition with immobilised ligand | 1 µM | remaining binding | 86% |
| Cc1ccc(C(=O)NCc2ccsc2)cc1C#Cc1cn(C(C)C)c2ncnc(N)c12 | enzyme activity, inhibitor | 1 µM | activity vs control | 103% |
| CN1CC(Oc2cnc(C#N)cc2-c2ccn3nc(NC(=O)C4CC4)cc3c2)C1 | enzyme activity, inhibitor | 1 µM | inhibition | -20% |
| CC(C)(O)[C@H]1CC[C@H](Nc2ccc3ncc(-c4cccc(C(F)(F)F)c4)n3n2)CC1 | enzyme activity, inhibitor | 1 µM | remaining activity | 86% |
| Cc1ccc(C(=O)Nc2ccc(CN3CCN(C)CC3)c(C(F)(F)F)c2)cc1C#Cc1cnc2cccnn12 | enzyme activity | 23.5 nM | remaining activity | 96% |
| Nc1ncnc2occ(-c3ccc(NC(=O)Nc4cc(C(F)(F)F)ccc4F)cc3)c12 | cell-free assay | 20 µM | remaining signal | 12% |
